Active and inactive are the calls of the source. No cut-off for these calls is given here. Bounds are passed on as bounds.

Series [1] in a line: Cytotoxicity against mouse RAW264.7 cells assessed as reduction in cell viability after 24 hrs by neutral red dye based assay. Put shortly: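 Neutral red uptake assay on RAW264.7 murine macrophages in DMEM + 10% heat-inactivated FCS, 40.000 cells/well, seeded the day before. Two-fold serial dilutions from 128 µM final. Exposure 24 h at 37 °C, 5% CO2; then neutral red for 3 h, extraction with 1:1 ethanol/acetic acid. OD read at 530 nm (reference 620 nm).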

For series [2], the system named is Mycobacterium tuberculosis. Nature of the series: Inhibition of Mycobacterium tuberculosis Zinc metalloprotease-1 at 40 uM using angiotensin 2 as substrate preincubated for 3 mins and measured after 20 mins by MALDI-TOF MS analysis relative to control. Put shortly: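 Human angiotensin II substrate in NH4HCO3 was preincubated 3 min at 37 °C with inhibitor in acetone (acetone alone for control). Recombinant Mtb Zmp1 was added and the reaction ran 20 min at 37 °C. Cleavage was followed by MALDI-TOF MS (reflectron positive mode). Inhibition rate at 40 µM was taken as the inverted ratio of time-course slopes, inhibited versus control. Phosphoramidon reference at 40 µM final.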

The nature of series [3]: Inhibition of Mycobacterium tuberculosis Zinc metalloprotease-1 using angiotensin 2 as substrate preincubated for 3 mins and measured after 20 mins by MALDI-TOF MS analysis. Put shortly:
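Zmp1 digestion of human angiotensin II in NH4HCO3 at 37 °C: 3 min preincubation with inhibitor, then 20 min reaction with recombinant Mtb Zmp1, monitored by MALDI-TOF MS. IC50 derived from slope ratios, inhibited versus control, at three inhibitor concentrations within 20–80 µM.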

Series [4] concerns Mycobacterium tuberculosis. The series is described as follows: Antimycobacterial activity against Mycobacterium tuberculosis H37Ra infected in mouse RAW264.7 cells assessed as inhibition of intracellular bacterial growth at 10 uM after 24 hrs by luciferase reporter gene based assay. It is filed as functional, organism-based. In short, it runs like this: (§1)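 Murine RAW264.7 macrophages (DMEM + 10% heat-inactivated FCS, 37 °C, 5% CO2; 40.000 cells/well) infected 2 h at 37 °C with luciferase-reporter Mtb H37Ra (pSMT1) at MOI 10. Extracellular bacteria were killed with 100 µg/ml gentamicin for 1 h. Compounds were given at 10 and 100 µM final; isoniazid reference 0.1 µM. After 24 h, cells were lysed in 1% Triton X-100 and read by luminescence after n-decanal addition. Inhibition % was calculated versus untreated control; mean of triplicates.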

In series [5] the test system is Mycobacterium tuberculosis. The series is described as follows: Antimycobacterial activity against Mycobacterium tuberculosis H37Ra infected in mouse RAW264.7 cells assessed as inhibition of intracellular bacterial growth at 10 uM after 24 hrs by luciferase reporter gene based assay relative to control. It is filed as functional. As to conditions: RAW264.7, 24 h, read-out: INH. In short, it runs like this: as §1

A short description of series [6]: Selectivity index, ratio of CC50 for mouse RAW264.7 cells to MIC90 for antimycobacterial activity against Mycobacterium tuberculosis H37Rv. It is filed as toxicity. As to conditions: read-out: Selectivity Index.
Series [7] deals with Mycobacterium tuberculosis. Nature of the series: Antimycobacterial activity against Mycobacterium tuberculosis H37Ra infected in mouse RAW264.7 cells assessed as inhibition of intracellular bacterial growth at 100 uM after 24 hrs by luciferase reporter gene based assay relative to control. The class given is functional. As to conditions: RAW264.7, 24 h. In short, it runs like this:
as §1

In series [8] the test system is Mycobacterium tuberculosis. Nature of the series: Antimycobacterial activity against Mycobacterium tuberculosis H37Ra infected in mouse RAW264.7 cells assessed as inhibition of intracellular bacterial growth at 100 uM after 24 hrs by luciferase reporter gene based assay. It is filed as functional, organism-based. In short, it runs like this:
as §1

Take `C=CCONC(=O)C(C)N1C(=O)S/C(=C\c2ccc(F)cc2)C1=O` (centres undefined): the CC50 at 24 h in series [1] was > 128 µM. For the same compound, the inhibition in series [2] amounted to 95.5%. This compound showed an IC50 in series [3] of 20 to 160 µM.
For `C=CCONC(=O)C(C)N1C(=O)S/C(=C\CCCC)C1=O` (centres undefined), in that order: > 128 µM, 34.7% and 20 to 160 µM.
Take `C=CCONC(=O)CN1C(=O)S/C(=C\c2ccc(C(F)(F)F)cc2)C1=O`: the CC50 at 24 h in series [1] is > 128 µM. The same compound showed an inhibition in series [2] of 87.2%. Besides, the IC50 in series [3] is 20 to 160 µM. Also, the inhibition entry in series [4] was “inactive”.
Take `O=C(CN1C(=O)S/C(=C\c2ccc(F)cc2)C1=O)NOCc1ccccc1`: the CC50 at 24 h in series [1] was > 128 µM. Further, in series [5], the percent inhibition of intracellular bacterial growth at 10 µM was found to be 20.6%. This compound returned an inhibition in series [2] of 78.3%. The same compound had an IC50 in series [3] of 20 to 160 µM.
For `CCCC/C=C1\SC(=O)N(C(C)C(=O)NOCc2ccccc2)C1=O` (centres undefined), in series [1], the CC50 at 24 h worked out at 43.9 µM. In series [2], the inhibition came out at 37.1%. For the same compound, in series [3], the IC50 lay in the range of 20 to 160 µM. Further, the selectivity ratio in series [6] was > 0.7. Moreover, the inhibition entry in series [4] was “inactive”.
Turning to `CC(C(=O)NOCc1ccccc1)N1C(=O)CSC1=O` (centres undefined), in series [1], the CC50 at 24 h is > 128 µM. The same compound registered an inhibition in series [2] of 78.1%. The compound also returned an IC50 in series [3] of 20 to 160 µM.
With `CCCC/C=C1\SC(=O)N(CC(=O)NOCc2ccccc2)C1=O`, in series [1], the CC50 at 24 h is > 128 µM. This compound showed an inhibition in series [2] of 99.8%. In series [3], this compound gave an IC50 of 20 to 160 µM. In addition, the inhibition result in series [4] is “inactive”.
In the case of `CC(C)C[C@H](NP(=O)(O)O[C@@H]1O[C@@H](C)[C@H](O)[C@@H](O)[C@H]1O)C(=O)N[C@@H](Cc1c[nH]c2ccccc12)C(=O)O` [PHOSPHORAMIDON], the inhibition in series [2] was 78%. The compound also gave an IC50 in series [3] of 20 to 160 µM.
On to `C=CCONC(=O)CN1C(=O)S/C(=C\c2ccccc2)C1=O`, for which the CC50 at 24 h in series [1] was > 128 µM. The inhibition in series [2] worked out at 59%. In series [3], this compound registered an IC50 of 20 to 160 µM.
Consider `C=CCONC(=O)CN1C(=O)S/C(=C\c2ccc(F)cc2)C1=O`, for which the CC50 at 24 h in series [1] is > 128 µM. The inhibition in series [2] was found to be 69.8%. Further, the half-inhibitory concentration (IC50) in series [3] is 20 to 160 µM.
For the compound `CC(C(=O)NOCc1ccccc1)N1C(=O)S/C(=C\c2ccccc2)C1=O` (centres undefined), the CC50 at 24 h in series [1] is > 128 µM. In addition, in series [5], the percent inhibition of intracellular bacterial growth at 10 µM was 46.9%. This compound yielded an inhibition in series [2] of 93.3%. Further, the IC50 in series [3] was in the range of 20 to 160 µM.
With `C=CCONC(=O)C(C)N1C(=O)S/C(=C\c2ccccc2)C1=O` (centres undefined), the CC50 at 24 h in series [1] was > 128 µM. The same compound displayed an inhibition in series [2] of 13%. In series [3], the IC50 is 20 to 160 µM.
Regarding `CC(C(=O)NOCc1ccccc1)N1C(=O)S/C(=C\c2ccc(F)cc2)C1=O` (centres undefined), the CC50 at 24 h in series [1] was > 128 µM. For the same compound, in series [5], the percent inhibition of intracellular bacterial growth at 10 µM stood at 25.1%. The inhibition in series [2] came to 95.8%. The compound also showed an IC50 in series [3] of 20 to 160 µM.
Consider `O=C(CN1C(=O)S/C(=C\c2ccccc2)C1=O)NOCc1ccccc1`, for which, in series [1], the CC50 at 24 h is > 128 µM. For the same compound, the percent inhibition of intracellular bacterial growth at 10 µM in series [5] stood at 38.3%. This compound showed an inhibition in series [2] of 59.5%. In addition, the IC50 in series [3] fell in the range of 20 to 160 µM.
As for `O=C(CN1C(=O)CSC1=O)NOCc1ccccc1`, the CC50 at 24 h in series [1] is > 128 µM. The inhibition in series [2] turned out to be 31.9%. In series [3], this compound returned an IC50 of 20 to 160 µM.
`C=CCONC(=O)C(C)N1C(=O)S/C(=C\c2ccc(C(F)(F)F)cc2)C1=O` (centres undefined): the CC50 at 24 h in series [1] is > 128 µM. The compound further returned an inhibition in series [2] of 44.5%. This compound came in with an IC50 in series [3] of 20 to 160 µM. The inhibition result in series [4] is “inactive”.
As for `C=CCONC(=O)CN1C(=O)CSC1=O`, the CC50 at 24 h in series [1] was > 128 µM. Further, the percent inhibition of intracellular bacterial growth at 10 µM in series [5] stood at 30.2%. The same compound yielded an inhibition in series [2] of 92.2%. In series [3], this compound returned an IC50 of 20 to 160 µM.
On to `CC/C(=C(\c1ccccc1)c1ccc(OCCN(C)C)cc1)c1ccccc1` [TAMOXIFEN], for which the CC50 at 24 h in series [1] turned out to be 11.1 µM.
Regarding `CC(C(=O)NOCc1ccccc1)N1C(=O)S/C(=C\c2ccc(C(F)(F)F)cc2)C1=O` (centres undefined), the CC50 at 24 h in series [1] is > 128 µM. Further, the percent inhibition of intracellular bacterial growth at 10 µM in series [5] was 19.4%. The compound also returned an inhibition in series [2] of 16.3%. The compound also registered a half-inhibitory concentration (IC50) in series [3] of 20 to 160 µM.
For `C=CCONC(=O)C(C)N1C(=O)CSC1=O` (centres undefined), in that order: > 128 µM, 21.6%, 57.9% and 20 to 160 µM.
Regarding `O=C(CN1C(=O)S/C(=C\c2ccc(C(F)(F)F)cc2)C1=O)NOCc1ccccc1`, the CC50 at 24 h in series [1] is > 128 µM. Also, the percent inhibition of intracellular bacterial growth at 10 µM in series [5] came to 48.8%. In series [2], this compound had an inhibition of 64.9%. This compound also registered an IC50 in series [3] of 38 µM. Further, the inhibition in vivo at 100 µM in series [7] was 70.4%.
Consider `C=CCONC(=O)CN1C(=O)S/C(=C\CCCC)C1=O`, for which the CC50 at 24 h in series [1] was > 128 µM. This compound also showed an inhibition in series [2] of 89.9%. The compound also displayed an IC50 in series [3] of 18 µM. The selectivity ratio in series [6] is > 2.1. For the same compound, the inhibition entry in series [8] is “Active”.
